In ChEMBL document CHEMBL2311328, “Molecular docking and synthesis of novel quinazoline analogues as inhibitors of transcription factors NF-κB activation and their anti-cancer activities” (2013):
Active and inactive are the calls of the source. The rule behind the calls is not given here.

How the values were obtained:
HepG2 [1] = assay: Inhibition of TNFalpha-induced NFkappaB (unknown origin)-dependent transcriptional activity expressed in human HepG2 cells at 1 uM incubated for 1 hr prior to TNFalpha induction measured after 6 hrs by dual-luciferase reporter gene assay; format: cell-based
Summary of the method: (§1)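 HepG2 cells in DMEM with 10% FBS were lipofectamine-transfected with 10 ng/well pGL4.32 NF-κB-Luc plus Renilla control. Compound in DMSO was given in fresh medium for 1 h at 37 °C, then TNFα (final 20 ng/ml) for 6 h. Cells were lysed in passive lysis buffer. Firefly light units were normalized to Renilla; one-way ANOVA.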

HepG2 [2] = assay: Cytotoxicity against human HepG2 cells assessed as cellular growth at 50 uM incubated for 1 hr prior to TNF alpha stimulation measured after 48 hrs by SRB assay; format: functional
Summary of the method: (§2)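 HepG2 cells in DMEM with 10% FBS and penicillin/streptomycin were allowed to adhere 24 h, and a T0 plate was fixed. Compound was given for 1 h at 37 °C, with or without 20 ng/ml TNFα, then 48 h more. Cells were stained with 0.4% SRB for 30 min at RT, washed in 1% acetic acid, and solubilized in 10 mM Tris. OD read at 515 nm; one-way ANOVA.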

HepG2 [3] = assay: Cytotoxicity against human HepG2 cells assessed as cellular growth at 50 uM after 48 hrs by SRB assay in absence of TNFalpha; format: functional; summary of the method: as §2
HepG2 [4] = assay: Inhibition of TNFalpha-induced NFkappaB (unknown origin)-dependent transcriptional activity expressed in human HepG2 cells at 0.1 to 10 uM incubated for 1 hr prior to TNFalpha induction measured after 6 hrs by dual-luciferase reporter gene assay; format: cell-based; summary of the method: as §1
BT-549 = assay: Cytotoxicity against human BT549 cells after 48 hrs by SRB assay; format: functional; conditions: BT-549, 48 h
Summary of the method: (§3)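 Screened by the NCI Developmental Therapeutics Program in dose-response format. GI50 was determined by the sulforhodamine B protocol.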

T47D = assay: Cytotoxicity against human T47D cells after 48 hrs by SRB assay; format: functional; summary of the method: as §3
MDA-MB-231 = assay: Cytotoxicity against human MDA-MB-231 cells after 48 hrs by SRB assay; format: functional; conditions: MDA-MB-231, 48 h; summary of the method: as §3
Hs-578T = assay: Cytotoxicity against human Hs578T cells after 48 hrs by SRB assay; format: functional; summary of the method: as §3
DU-145 = assay: Cytotoxicity against human DU145 cells after 48 hrs by SRB assay; format: functional; conditions: DU-145, 48 h; summary of the method: as §3
MCF7 = assay: Cytotoxicity against human MCF7 cells after 48 hrs by SRB assay; format: functional; conditions: MCF7, 48 h; summary of the method: as §3
UO-31 = assay: Cytotoxicity against human UO31 cells after 48 hrs by SRB assay; format: functional; conditions: UO-31, 48 h; summary of the method: as §3
PC-3 = assay: Cytotoxicity against human PC3 cells after 48 hrs by SRB assay; format: functional; conditions: PC-3, 48 h; summary of the method: as §3
SN12C = assay: Cytotoxicity against human SN12C cells after 48 hrs by SRB assay; format: functional; summary of the method: as §3
TK-10 = assay: Cytotoxicity against human TK10 cells after 48 hrs by SRB assay; format: functional; conditions: TK-10, 48 h; summary of the method: as §3
CAKI-1 = assay: Cytotoxicity against human Caki1 cells after 48 hrs by SRB assay; format: functional; conditions: CAKI-1, 48 h; summary of the method: as §3
RXF 393 = assay: Cytotoxicity against human RXF393 cells after 48 hrs by SRB assay; format: functional; conditions: RXF 393, 48 h; summary of the method: as §3
786-0 = assay: Cytotoxicity against human 786-0 cells after 48 hrs by SRB assay; format: functional; conditions: 786-0, 48 h; summary of the method: as §3
A498 = assay: Cytotoxicity against human A498 cells after 48 hrs by SRB assay; format: functional; conditions: A498, 48 h; summary of the method: as §3
[5] = Cytotoxicity against human NCI-ADR-RES cells after 48 hrs by SRB assay; format: functional; summary of the method: as §3
[6] = Cytotoxicity against human SKOC3 cells after 48 hrs by SRB assay; format: functional; conditions: SKOC3, 48 h; summary of the method: as §3
OVCAR-8 = assay: Cytotoxicity against human OVCAR8 cells after 48 hrs by SRB assay; format: functional; conditions: OVCAR-8, 48 h; summary of the method: as §3
OVCAR-4 = assay: Cytotoxicity against human OVCAR4 cells after 48 hrs by SRB assay; format: functional; conditions: OVCAR-4, 48 h; summary of the method: as §3
IGROV-1 = assay: Cytotoxicity against human IGROV1 cells after 48 hrs by SRB assay; format: functional; conditions: IGROV-1, 48 h; summary of the method: as §3
OVCAR-3 = assay: Cytotoxicity against human OVCAR3 cells after 48 hrs by SRB assay; format: functional; conditions: OVCAR-3, 48 h; summary of the method: as §3
UACC-257 = assay: Cytotoxicity against human UACC257 cells after 48 hrs by SRB assay; format: functional; conditions: UACC-257, 48 h; summary of the method: as §3
UACC-62 = assay: Cytotoxicity against human UACC62 cells after 48 hrs by SRB assay; format: functional; conditions: UACC-62, 48 h; summary of the method: as §3
SK-MEL-2 = assay: Cytotoxicity against human SK-MEL-2 cells after 48 hrs by SRB assay; format: functional; conditions: SK-MEL-2, 48 h; summary of the method: as §3
SK-MEL-28 = assay: Cytotoxicity against human SK-MEL-28 cells after 48 hrs by SRB assay; format: functional; conditions: SK-MEL-28, 48 h; summary of the method: as §3
MDA-MB-435 = assay: Cytotoxicity against human MDA-MB-435 cells after 48 hrs by SRB assay; format: functional; conditions: MDA-MB-435, 48 h; summary of the method: as §3
M14 = assay: Cytotoxicity against human M14 cells after 48 hrs by SRB assay; format: functional; conditions: M14, 48 h; summary of the method: as §3
LOX IMVI = assay: Cytotoxicity against human LOXIMVI cells after 48 hrs by SRB assay; format: functional; summary of the method: as §3
Malme-3M = assay: Cytotoxicity against human MALME-3M cells after 48 hrs by SRB assay; format: functional; summary of the method: as §3
U-251 = assay: Cytotoxicity against human U251 cells after 48 hrs by SRB assay; format: functional; conditions: U-251, 48 h; summary of the method: as §3
SNB-19 = assay: Cytotoxicity against human SNB19 cells after 48 hrs by SRB assay; format: functional; conditions: SNB-19, 48 h; summary of the method: as §3
SNB-75 = assay: Cytotoxicity against human SNB75 cells after 48 hrs by SRB assay; format: functional; conditions: SNB-75, 48 h; summary of the method: as §3
SF-295 = assay: Cytotoxicity against human SF295 cells after 48 hrs by SRB assay; format: functional; conditions: SF-295, 48 h; summary of the method: as §3
SF-539 = assay: Cytotoxicity against human SF539 cells after 48 hrs by SRB assay; format: functional; conditions: SF-539, 48 h; summary of the method: as §3
SF-268 = assay: Cytotoxicity against human SF268 cells after 48 hrs by SRB assay; format: functional; conditions: SF-268, 48 h; summary of the method: as §3
SW-620 = assay: Cytotoxicity against human SW620 cells after 48 hrs by SRB assay; format: functional; conditions: SW-620, 48 h; summary of the method: as §3
KM12 = assay: Cytotoxicity against human KM12 cells after 48 hrs by SRB assay; format: functional; conditions: KM12, 48 h; summary of the method: as §3
HCT-15 = assay: Cytotoxicity against human HCT15 cells after 48 hrs by SRB assay; format: functional; conditions: HCT-15, 48 h; summary of the method: as §3
HCT-116 = assay: Cytotoxicity against human HCT116 cells after 48 hrs by SRB assay; format: functional; conditions: HCT-116, 48 h; summary of the method: as §3
HCC 2998 = assay: Cytotoxicity against human HCC2998 cells after 48 hrs by SRB assay; format: functional; conditions: HCC 2998, 48 h; summary of the method: as §3
COLO 205 = assay: Cytotoxicity against human COLO205 cells after 48 hrs by SRB assay; format: functional; conditions: COLO 205, 48 h; summary of the method: as §3
EKVX = assay: Induction of apoptosis in TNFalpha-stimulated human EKVX cells at 1 uM incubated for 1 hr prior to TNFalpha stimulation measured after 18 hrs by TUNEL assay; format: functional, cell-based
Summary of the method: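 EKVX cells in RPMI 1640 with 10% FBS were grown on glass coverslips. Compound was given for 1 h at 37 °C, then 20 ng/ml TNFα for 18 h. Cells were fixed in 3.7% paraformaldehyde, treated with proteinase K for 30 min, then TUNEL-labelled with streptavidin-fluorescein plus DAPI. Scored by fluorescence microscopy.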

SMILES: c1ccc(CN2CCN(c3ncnc4ccccc34)CC2)cc1
- inhibition (HepG2 [1]): Active
- Activity (HepG2 [2]): -17.6%
- Activity (HepG2 [3]): -16.7%

SMILES: Oc1ccc(Br)cc1CN1CCN(c2nc(-c3ccccc3)nc3ccccc23)CC1
- inhibition (HepG2 [1]): Active
- Activity (HepG2 [2]): 13%
- Activity (HepG2 [3]): 15.5%

SMILES: Nc1ccc2ncnc(NCCc3ccc(Oc4ccccc4)cc3)c2c1
- inhibition (HepG2 [4]): Active

SMILES: c1ccc(-c2nc(NCCc3c[nH]c4ccccc34)c3ccccc3n2)cc1
- GI50 (BT-549): 4400 nM
- GI50 (T47D): 2400 nM
- GI50 (MDA-MB-231): 3100 nM
- GI50 (Hs-578T): 3400 nM
- GI50 (DU-145): 4700 nM
- GI50 (MCF7): 4200 nM
- GI50 (UO-31): 3000 nM
- GI50 (PC-3): 2400 nM
- GI50 (SN12C): 3900 nM
- GI50 (TK-10): 2800 nM
- GI50 (CAKI-1): 3100 nM
- GI50 (RXF 393): 1900 nM
- GI50 (786-0): 2500 nM
- GI50 (A498): 2000 nM
- GI50 [5]: 2600 nM
- GI50 [6]: 3700 nM
- GI50 (OVCAR-8): 2200 nM
- GI50 (OVCAR-4): 3600 nM
- GI50 (IGROV-1): 3200 nM
- GI50 (OVCAR-3): 2900 nM
- GI50 (UACC-257): 3200 nM
- GI50 (UACC-62): 2000 nM
- GI50 (SK-MEL-2): 3000 nM
- GI50 (SK-MEL-28): 6200 nM
- GI50 (MDA-MB-435): 2300 nM
- GI50 (M14): 2600 nM
- GI50 (LOX IMVI): 2200 nM
- GI50 (Malme-3M): 2800 nM
- GI50 (U-251): 3200 nM
- GI50 (SNB-19): 5100 nM
- GI50 (SNB-75): 5900 nM
- GI50 (SF-295): 2000 nM
- GI50 (SF-539): 2000 nM
- GI50 (SF-268): 4600 nM
- GI50 (SW-620): 3000 nM
- GI50 (KM12): 2800 nM
- GI50 (HCT-15): 2500 nM
- GI50 (HCT-116): 2800 nM
- GI50 (HCC 2998): 2100 nM
- GI50 (COLO 205): 2200 nM
- Activity (EKVX): Active
- inhibition (HepG2 [4]): Active
- inhibition (HepG2 [1]): Active
- Activity (HepG2 [2]): -46.7%
- Activity (HepG2 [3]): -35.3%

SMILES: Oc1ccccc1CN1CCN(c2nc(-c3ccccc3)nc3ccccc23)CC1
- inhibition (HepG2 [1]): Active
- Activity (HepG2 [2]): 13%
- Activity (HepG2 [3]): 14.6%

SMILES: c1ccc(CN2CCN(c3nc(-c4ccccc4)nc4ccccc34)CC2)cc1
- inhibition (HepG2 [1]): Active
- Activity (HepG2 [2]): 13.7%
- Activity (HepG2 [3]): 30.7%
